# Experiment: Toxicity liver stage against HepG2, at 10uM
# Assay type: cell-based
# Parameters: test concentration 10 uM, cell line HepG2-A16-CD81EGFP
# Details: human, HepG2-A16-CD81EGFP cells; read-out: INHIBITION
# Method in brief: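 Uninfected HepG2-A16-CD81EGFP cells, 3 × 10^3 per well, 1536-well, plated on prespotted compound at 10 μM final, parasite-free screening media added to match infected plates; puromycin 10 μM positive, DMSO 0.5% negative; run in parallel with 48 h PbLuc assay at 37 °C, 5% CO2; viability by CellTiter-Glo luminescence, normalized to controls.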
row,Compound,cytotoxicity at 10 µM
1,NS(=O)(=O)c1cccnc1NCc1ccco1,-8.21%
2,O=C(NC[C@H]1OC[C@@H](NC2CCC(F)(F)CC2)[C@@H]1O)C1CC1,-1.39%
3,Fc1ccc(-c2noc([C@@H]3Cc4nc[nH]c4CN3)n2)cc1,-5.9%
4,Cn1c(C(=O)N2CC[C@@]3(O)CCCC[C@H]3C2)cc2ccccc21,-46.8%
5,Cc1n[nH]c2c1C(c1ccc3c(c1)OCCO3)SCC(=O)N2 (stereo not given),-0.37%
6,Cc1cccc(-n2ncc3c(=O)n(CCN4CCCCC4)cnc32)c1C,-6.57%
7,CCOCC(=O)NCCn1ccc(-c2ccccn2)n1,11.4%
8,CCc1cnc(N2C[C@H]3CN(Cc4ccc(OC)cc4)C(=O)[C@H]3C2)nc1,11.6%
9,Cc1cc(CN2C[C@@H]3CN(Cc4ccsc4)CCO[C@@H]3C2)no1,-139%
10,COCCN1CCC2(CC1)CC(CC(N)=O)c1ccc(F)cc12 (stereo not given),8.98%
11,O=C(c1cnccn1)N1CCCC2(CCCN2Cc2cccnc2)C1 (stereo not given),-1.01%
12,COc1cc(CO)c(OC)c2c1OCO2,-2.93%
13,CC(C)c1nnc2ccc(N3CCC(C(=O)O)CC3)nn12,-1.92%
14,COc1ccc(NC(=O)N2CCCC2c2ccco2)cc1OC (stereo not given),-7.07%
15,CS(=O)(=O)N1CCCC12CCCN(S(=O)(=O)c1cc(F)cc(F)c1)C2 (stereo not given),10.9%
16,CCc1ncnc2c1CCN(C(=O)N1CCCC1)CC2,5.46%
17,Cc1nc([C@@H]2C[C@@H]3CCN(C(=O)c4ccnnc4)C[C@H]3O2)sc1C,2.68%
18,CCCn1nccc1C(=O)Nc1nc(C)c(C)s1,-6.19%
19,Cc1ccc(CNC(=O)c2cc(NC(=O)C3CC3)n(C)n2)o1,4.82%
20,CCn1ccc(NC(=O)c2cc(C)on2)n1,-2.23%
21,O=C(c1cc(-c2ccco2)cs1)N1CCOCC1,4.81%
22,CCn1nc(C)c2nc(C(C)C)nc(NCCCO)c21,6.48%

row,Compound,cytotoxicity at 10 µM
1,Cc1nn(CC(C)C)cc1S(=O)(=O)N(C)Cc1nonc1C,11.3%
2,COCc1ccc(OC)c(CNC2CCCNC2=O)c1 (stereo not given),3.66%
3,O=C(O)[C@@H]1CCN(C(=O)Cc2ccccn2)[C@@H]1c1ccc(F)cc1,4.22%
4,O[C@H]1CN(Cc2c[nH]nc2-c2ccccc2)CC[C@@]12CCCO2,10.3%
5,CN(C)S(=O)(=O)N1CCC(c2ccncn2)CC1,-20.5%
6,O=C(O)c1ccccc1CN1CCC(c2ccnc3ccnn23)CC1,-37.8%
7,CC(C)c1cc(O)nc(C2CCCN2C(=O)C2CC2)n1 (stereo not given),-25.1%
8,Cc1c(C2CCCN(C(=O)c3ccn(C)n3)C2)n2c(nc1=O)CCC2 (stereo not given),0.862%
9,CC(=O)Nc1nc(C2CCN(C(=O)c3ccncc3)CC2)cs1,-9.44%
10,COC(=O)CN1CCC(C(F)(F)F)CC1,8.12%
11,CCCS(=O)(=O)NC(=O)c1ccc(-n2nc(C)cc2C)cc1,1.36%
12,COc1ccc(Cl)cc1CN1CC(n2cccn2)C1,-1.73%
13,O=C(NC1=NCCS1)C1CSCN1C(=O)C1CCCC1 (stereo not given),6.8%
14,CC(C)Cc1nc(CN2CCC(N3CCN(C)C3=O)CC2)no1,14%
15,CNS(=O)(=O)CC1CCCN1c1ccccn1 (stereo not given),2.83%
16,CN(C)c1ccc(C(=O)Nc2cnn(Cc3ccccn3)c2)cc1,-8.36%
17,CS(=O)(=O)CCNC(=O)N1CC2(CCCC2)c2ccccc21,0.883%
18,COc1ccc(Cl)cc1CCNC(=O)NCc1cnn(C)c1C,3.87%
19,O=C(CNC(=O)c1cc(Cl)ccn1)Nc1nccs1,-1.87%
20,CCc1nccn1CC1CCCN1S(=O)(=O)N1CCCOCC1 (stereo not given),-11.5%
21,CCC(CC)NC(=O)c1nc2n(n1)-c1ccccc1S(=O)(=O)N2,8.3%
22,Clc1cccnc1N1CCC(NCc2cccc3cn[nH]c23)C1 (stereo not given),13.7%

row,Compound,cytotoxicity at 10 µM
1,O=C(Nc1cnn(Cc2ccc(Cl)cc2)c1)N[C@@H]1C=C[C@H](CO)C1,-2.96%
2,CCc1nnc(SC2CCCN(c3cccc(F)c3)C2=O)n1C (stereo not given),7.17%
3,CC(C)(C)OC(=O)NCC1CCCCN1Cc1ccccn1 (stereo not given),-3.59%
4,Cc1cc(CN2CCN(C(=O)CCc3cccs3)CC2)on1,-5%
5,Cc1nc(C)n(CC2CCCCN2Cc2nnc(-c3ccco3)o2)n1 (stereo not given),-10.2%
6,COCc1ccccc1NC(=O)NCc1ccc(OCC2CC2)nc1,3.88%
7,Cn1ccc2c(C(=O)N3CCN(C(=O)C4CCCC4)CC3)cccc21,-0.53%
8,CC(C)(C(=O)NCC(=O)NCc1ccccc1)c1ccccc1F,4.63%
9,O=C(NC1CCCN(c2ccccc2F)C1)c1ccon1 (stereo not given),-6.43%
10,CC(NS(=O)(=O)CCc1ccccn1)c1ccccc1Br (stereo not given),-4.74%
11,O=C1CN(C(=O)C2CCOCC2)CCN1Cc1ccc(Cl)cc1,-146%
12,CCc1nnc2n1CCN(C(=O)C(OC)c1ccccc1)C2 (stereo not given),3.65%
13,COCCN(Cc1ccccc1)Cc1nc(-c2ccsc2)no1,5.6%
14,CCNC(=O)CN(Cc1ccoc1)C1CCCCC1,7.59%
15,O=C(Nc1ccccc1Cn1cccn1)N1CCCC(N2CCCC2)C1 (stereo not given),5.6%
16,CCOCCN1CCN(CC(O)c2ccc(OC)cc2)CC1 (stereo not given),-2.28%
17,COc1c(C)cnc(CN2CCCC2c2noc(C)n2)c1C (stereo not given),-3.75%
18,Cc1nsc(NCc2ccc(S(=O)(=O)N(C)C(C)C)cc2)n1,16.2%
19,CCN(CC1CCCO1)S(=O)(=O)N1CCCCCC1 (stereo not given),-1%
20,CC(O)CC(C)(C)CNC(=O)NCc1cccc(-n2cncn2)c1 (stereo not given),-4.79%
21,CS(=O)(=O)NCCNC(=O)C1(c2cccc(Cl)c2)CC1,5.63%
22,CC(=O)N1CCO[C@@H]2CN(S(=O)(=O)c3ccc(C)cc3)CC[C@@H]2C1,8.28%

row,Compound,cytotoxicity at 10 µM
1,CNC(=O)[C@H]1C[C@@H]2CCN(Cc3ccc4c(c3)OCO4)C[C@@H]2O1,5.79%
2,Cc1cn2c(=O)c(-c3ccnc(NC4CCOCC4)n3)cnc2s1,-5.5%
3,COCCNS(=O)(=O)c1cccc2c1CN(C(=O)c1ccoc1)CC2,-3.88%
4,COc1ccc(OCc2cc(C(=O)N3CCCCO3)n[nH]2)c(Cl)c1,8.15%
5,Cc1cncc(C(=O)N2CCNCC2C(=O)NCc2ccncc2)c1 (stereo not given),-4%
6,O=C(Nc1cnc2n1CCCC2)c1cccc(OCC(F)(F)F)c1,-0.651%
7,CC(C)=CCN1CCN(S(=O)(=O)c2cn(C)cn2)[C@H]2CS(=O)(=O)C[C@H]21,0.634%
8,O=C(c1ccc(O)cn1)N1CCOC(Cc2cccc(C(F)(F)F)c2)C1 (stereo not given),5.08%
9,COCC(=O)N1CCCN(Cc2cc(C(C)C)no2)CC1,5.97%
10,Cc1nc(CC(=O)N2CCC3(CC2)CC(=O)N(CC2CCCO2)C3)cs1 (stereo not given),-7.85%
11,CNc1ncc(CN(C)c2nc(C)c3ccc(S(C)(=O)=O)cc3n2)cn1,-3.66%
12,COc1cc(C)c(C2CC(=O)NCc3nc4sccn4c32)cc1C (stereo not given),-2.19%
13,Oc1ccc(-c2c(-c3ccccc3)ncn2C[C@H]2CCCN2)cc1,17.5%
14,Cc1cc(C)n(CC(C)Nc2nc(C)nc3c2CCNC3)n1 (stereo not given),2.51%
15,Cc1nc(C(C)C)cc(N2CCC3(CCC(=O)N(CC4CC4)C3)CC2)n1,-2.99%
16,CC(C)Cc1cc(C(=O)NCC(c2ccc(F)cc2)N(C)C)n(C)n1 (stereo not given),-3.97%
17,COc1cccn(CC(=O)N2CCC3(CCNCC3)C2)c1=O,-11.4%
18,COc1nccc(N2CC[C@H](CO)[C@@H](O)C2)c1C#N,-141%
19,COc1ccc2c(c1)OCC(C(=O)NCc1ncc3c(n1)CCC3)C2 (stereo not given),2.15%
20,Cc1nccc(CNC(=O)CCc2c(C)nc3cc(O)nn3c2C)n1,-1.56%
21,Cc1ccc(CC(=O)N2CCCC(n3ccnc3C(C)C)C2)cn1 (stereo not given),-5.11%
22,CN(Cc1ccsc1)C(=O)c1cc2c([nH]c1=O)CCC2,-12.4%

row,Compound,cytotoxicity at 10 µM
1,CCc1nc(C2CCCN2C(=O)CCc2nc(C3CC3)no2)no1 (stereo not given),-2.66%
2,CN(C)c1cc(C(=O)N2CCN(c3cc(C#N)ccn3)CC2)ccn1,-9.27%
3,CN(Cc1ccccc1)C(=O)CN1CCOC(Cn2cncn2)C1 (stereo not given),-3.66%
4,Cc1cnc(CN(C)C2CCN(CCCc3ccccc3)C2)o1 (stereo not given),-4.02%
5,Cc1noc(C)c1CN(C)C(=O)c1ccc(C(F)(F)F)nc1,-10%
6,Cc1nc(C2CCCN2CC(=O)Nc2cc(C(C)(C)C)nn2C)no1 (stereo not given),-10.9%
7,CC(C)(C)C(=O)NCCc1ccn(-c2ccccc2)n1,1.76%
8,Cn1cncc1CN1CCc2nc3sccc3c(=O)n2CC1,-3.75%
9,COc1ccccc1CN1C[C@@H]2COC[C@]2(COc2cccnc2)C1,6.24%
10,CO[C@H]1CCN(S(=O)(=O)c2cn(C)cn2)[C@H]1Cc1ccccc1,6.19%
11,Fc1cccc(N2CCCC3(CN(Cc4ccccn4)CCO3)C2)c1 (stereo not given),2.29%
12,Cn1cc(CN2CCCC23CCN(C(=O)c2ccccc2)CC3)cn1,0.613%
13,CC(=O)N1CCC2(CC1)COCCN2CCN(C)C,-7.98%
14,CC1c2ncc(CNC(=O)C3CC3)n2CCN1Cc1cnn(C)c1 (stereo not given),-20.2%
15,O=C1CCCN1Cc1nnc2n1CCCN(Cc1ccco1)C2,3.24%
16,CC1c2ncc(Cn3cccn3)n2CCN1Cc1cccnc1 (stereo not given),6.49%
17,CC(C)NC(=O)[C@H]1C[C@@H]2[C@@H](C1)OCCN2Cc1cccs1,10.3%
18,Cc1ccc(C(=O)N2CCC3(CC2)COC(COc2ccccn2)C3)o1 (stereo not given),-0.954%
19,CN(C)C(=O)CN1CC[C@H]2[C@H]1CCN2c1ncccn1,8.28%
20,Cc1occc1C(=O)N1CCC[C@]2(C[C@@H](OCc3ccncc3)CO2)C1,-6.25%
21,COC(=O)Cn1c(=O)[nH]c2cn(-c3cccc(C)c3)c(=O)n21,5.42%
22,Cn1cccc1C(=O)N1C[C@@H]2CC[C@H]1CN(Cc1cscn1)C2,2.9%
